Series [1] is described as follows: Ratio of drug level in brain to blood in Sprague-Dawley rat at 1 mg/kg, iv and 3 mg/kg, po. The series is classed as ADME, organism-based. The settings on record: read-out: BBR. Put shortly:
(§1)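 Male Sprague-Dawley rats, cassette dosing, iv bolus or oral suspension. Blood and brain levels were measured by protein precipitation and HPLC-MS/MS. Brain:blood ratio was taken from AUC0-8h after oral dosing, or at 1 h after iv dosing for one compound.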

Series [2] is described as follows: Half life in Sprague-Dawley rat at 1 mg/kg, iv and 3 mg/kg, po. The conditions noted are these: in vivo. The series is classed as ADME, organism-based. Put shortly:
(§2)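 Male Sprague-Dawley rats, cassette dosing. Compounds were given as an iv bolus and as an oral suspension. Blood samples were taken at intervals up to 24 h, processed by protein precipitation and analysed by HPLC-MS/MS.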

The target of another series is Cytochrome P450 2C9 (Homo sapiens, UniProt P11712). As to the kind of experiment: Inhibition of human CYP2C9 transfected in bactosome expression system by spectrofluorimetry. It counts as ADME. In a few lines:
(§3)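 Recombinant human CYP Bactosomes (0.1 mg/mL) in 50 mM phosphate buffer, pH 7.4. Compound at 0.1-10 μM was preincubated with fluorogenic substrate for 10 min at 37 °C, and the reaction was started with an NADPH regenerating system. Metabolite fluorescence was followed for 10 min. Substrates: 1A2 ethoxyresorufin 0.5 μM; 2C9 FCA 50 μM; 2C19 BMC 10 μM; 2D6 MMC 10 μM; 3A4 DEF 1 μM or 7-BQ 25 μM. Run in triplicate.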

The nature of series [3]: Fraction unbound in rat blood. The series is classed as ADME, tissue-based.
The target in series [4] is Histamine H1 receptor (Homo sapiens, UniProt P35367). As to the kind of experiment: Antagonist activity against human histamine H1 receptor expressed in CHO cells by FLIPR assay. It counts as functional, cell-based.
In another series the target is Cytochrome P450 2D6 (Homo sapiens, UniProt P10635). As to the kind of experiment: Inhibition of human CYP2D6 transfected in bactosome expression system by spectrofluorimetry. The series is classed as ADME. In a few lines:
as §3

A short description of series [5]: Fraction unbound in rat brain. The series is classed as ADME, tissue-based.
For another series, the target named is T1, Cytochrome P450 1A2 (Homo sapiens, UniProt P05177).
T1 sequence (P05177 whole entry): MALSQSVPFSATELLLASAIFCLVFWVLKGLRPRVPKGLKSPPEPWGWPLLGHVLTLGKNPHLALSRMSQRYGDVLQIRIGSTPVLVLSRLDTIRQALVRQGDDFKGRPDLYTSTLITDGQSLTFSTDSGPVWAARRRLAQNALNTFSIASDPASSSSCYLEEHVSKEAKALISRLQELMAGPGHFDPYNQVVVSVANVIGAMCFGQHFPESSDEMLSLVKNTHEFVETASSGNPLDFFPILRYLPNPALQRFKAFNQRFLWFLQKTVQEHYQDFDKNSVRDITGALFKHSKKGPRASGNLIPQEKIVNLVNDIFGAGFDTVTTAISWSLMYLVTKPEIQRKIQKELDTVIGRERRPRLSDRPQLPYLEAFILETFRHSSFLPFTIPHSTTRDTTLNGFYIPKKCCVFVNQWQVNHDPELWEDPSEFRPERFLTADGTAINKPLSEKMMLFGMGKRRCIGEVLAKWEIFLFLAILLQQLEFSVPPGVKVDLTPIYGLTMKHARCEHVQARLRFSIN
Description: Inhibition of human CYP1A2 transfected in bactosome expression system by spectrofluorimetry. The series is classed as ADME. Put shortly:
as §3

Series [6] has as its target 5-hydroxytryptamine receptor 2B (Homo sapiens, UniProt P41595). As to the kind of experiment: Antagonist activity at human 5HT2B receptor expressed in human SH-SY5Y cells by FLIPR assay.
Series [7] addresses Voltage-gated inwardly rectifying potassium channel KCNH2 (Homo sapiens, UniProt Q12809). Description: Displacement of [3H]dofetilide from human ERG by scintillation proximity assay.
For another series, the target named is Cytochrome P450 2C19 (Homo sapiens, UniProt P33261). As to the kind of experiment: Inhibition of human CYP2C19 transfected in bactosome expression system by spectrofluorimetry. The series is classed as ADME. In a few lines:
as §3

In series [8] the target is T2, 5-hydroxytryptamine receptor 2C (Homo sapiens, UniProt P28335).
T2 sequence (P28335 whole entry): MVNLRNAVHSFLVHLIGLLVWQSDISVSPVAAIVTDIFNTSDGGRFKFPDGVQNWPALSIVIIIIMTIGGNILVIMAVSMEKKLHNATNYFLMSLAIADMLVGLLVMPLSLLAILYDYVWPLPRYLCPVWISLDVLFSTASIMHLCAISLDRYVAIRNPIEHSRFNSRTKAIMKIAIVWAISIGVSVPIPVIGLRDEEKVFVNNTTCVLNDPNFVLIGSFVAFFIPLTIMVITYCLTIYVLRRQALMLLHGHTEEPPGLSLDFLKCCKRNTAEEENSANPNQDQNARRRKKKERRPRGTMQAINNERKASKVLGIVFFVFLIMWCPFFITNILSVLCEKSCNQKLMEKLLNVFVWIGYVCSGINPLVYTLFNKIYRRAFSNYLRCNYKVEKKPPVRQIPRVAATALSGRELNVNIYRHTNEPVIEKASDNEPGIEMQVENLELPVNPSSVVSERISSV
As to the kind of experiment: Antagonist activity at human 5HT2C receptor expressed in human SH-SY5Y cells by FLIPR assay. It counts as functional, cell-based.

For series [9], the target named is Histamine H1 receptor (Rattus norvegicus, UniProt P31390). As to the kind of experiment: Displacement of [3H]pyrilamine from histamine H1 receptor in Sprague-Dawley rat cortical membrane by liquid scintillation counting. In a few lines:
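Cerebral cortex membranes from male Sprague-Dawley rats (200-250 g), 150 μg/well. Incubated with 0.6 nM [3H]pyrilamine in 50 mM HEPES, pH 7.4, for 2 h at room temperature. Filtered on PEI-soaked GF/B and counted by scintillation. Nonspecific binding with 10 μM cetirizine. Ki by Cheng-Prusoff; mean of two experiments in duplicate.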

For a further series, the target named is Cytochrome P450 3A4 (Homo sapiens, UniProt P08684). As to the kind of experiment: Inhibition of human CYP3A4 transfected in bactosome expression system by spectrofluorimetry. It counts as ADME. Put shortly:
as §3

Series [10] in a line: Oral bioavailability in Sprague-Dawley rat at 3 mg/kg. The series is classed as ADME, organism-based. The conditions noted are these: in vivo. Put shortly:
as §2

Series [11] concerns the target 5-hydroxytryptamine receptor 2A (Rattus norvegicus, UniProt P14842). Description: Displacement of [3H]ketanserin from 5HT2A receptor in Sprague-Dawley rat cortical membrane by liquid scintillation counting. In a few lines:
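Cerebral cortex membranes from male Sprague-Dawley rats (200-250 g), 50 μg/well. Incubated with 1 nM [3H]ketanserin in 50 mM Tris-HCl, 10 mM MgCl2, pH 7.4, for 1 h at 37 °C with shaking. Filtered on PEI-soaked GF/B and counted by scintillation. Nonspecific binding with 10 μM mianserin. Ki by Cheng-Prusoff; mean of two experiments in duplicate.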

The nature of series [12]: Blood clearance in Sprague-Dawley rat at 1 mg/kg, iv and 3 mg/kg, po. It counts as ADME, organism-based. The conditions noted are these: whole blood. In a few lines:
as §2

The target in series [13] is 5-hydroxytryptamine receptor 2A (Homo sapiens, UniProt P28223). Description: Antagonist activity at human 5HT2A receptor expressed in HEK cells assessed as inhibition of intracellular calcium accumulation by aequorin assay. It counts as functional, cell-based, HEK293.
Series [14] is described as follows: Volume of distribution at steady state in Sprague-Dawley rat at 1 mg/kg, iv and 3 mg/kg, po. It counts as ADME, organism-based. The settings on record: in vivo, read-out: Vdss. In a few lines:
as §2

Series [15] can be described thus: Volume of distribution at steady state in Sprague-Dawley rat at 0.5 mg/kg, iv and 1 mg/kg, po. It counts as ADME, organism-based. The conditions noted are these: in vivo, read-out: Vdss. Put shortly: as §2
Series [16] is described as follows: Blood clearance in Sprague-Dawley rat at 0.5 mg/kg, iv and 1 mg/kg, po. It counts as ADME, organism-based. The settings on record: whole blood. In a few lines: as §2
A short description of series [17]: Half life in Sprague-Dawley rat at 0.5 mg/kg, iv and 1 mg/kg, po. The series is classed as ADME, organism-based. The settings on record: in vivo. In a few lines:
as §2

Series [18] can be described thus: Ratio of drug level in brain to blood in Sprague-Dawley rat at 0.5 mg/kg, iv and 1 mg/kg, po. The conditions noted are these: read-out: BBR. It counts as ADME, organism-based. Put shortly:
as §1

Series [19] is described as follows: Oral bioavailability in Sprague-Dawley rat at 1 mg/kg. It counts as ADME, organism-based. The settings on record: in vivo. Put shortly: as §2
Series [20] in a line: Selectivity ratio of pKi for human alpha1A adrenergic receptor to pKi for human Alpha-1B adrenergic receptor.

A value given as a limit tells only on which side of the number the result lay.

Chain of Cytochrome P450 2D6 (P10635 whole entry): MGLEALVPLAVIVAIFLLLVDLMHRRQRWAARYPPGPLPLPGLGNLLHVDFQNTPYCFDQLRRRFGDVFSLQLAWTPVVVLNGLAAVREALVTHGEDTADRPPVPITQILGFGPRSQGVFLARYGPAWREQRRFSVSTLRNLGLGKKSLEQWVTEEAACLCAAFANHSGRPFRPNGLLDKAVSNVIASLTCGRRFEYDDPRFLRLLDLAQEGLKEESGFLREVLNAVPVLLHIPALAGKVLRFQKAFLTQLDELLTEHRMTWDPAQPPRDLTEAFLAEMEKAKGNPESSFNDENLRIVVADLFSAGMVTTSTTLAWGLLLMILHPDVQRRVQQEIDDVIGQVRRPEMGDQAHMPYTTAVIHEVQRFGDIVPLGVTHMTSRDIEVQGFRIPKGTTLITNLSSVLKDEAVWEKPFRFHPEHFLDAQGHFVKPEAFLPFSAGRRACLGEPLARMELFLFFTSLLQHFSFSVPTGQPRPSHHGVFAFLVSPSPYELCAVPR
Chain of Cytochrome P450 3A4 (P08684 whole entry): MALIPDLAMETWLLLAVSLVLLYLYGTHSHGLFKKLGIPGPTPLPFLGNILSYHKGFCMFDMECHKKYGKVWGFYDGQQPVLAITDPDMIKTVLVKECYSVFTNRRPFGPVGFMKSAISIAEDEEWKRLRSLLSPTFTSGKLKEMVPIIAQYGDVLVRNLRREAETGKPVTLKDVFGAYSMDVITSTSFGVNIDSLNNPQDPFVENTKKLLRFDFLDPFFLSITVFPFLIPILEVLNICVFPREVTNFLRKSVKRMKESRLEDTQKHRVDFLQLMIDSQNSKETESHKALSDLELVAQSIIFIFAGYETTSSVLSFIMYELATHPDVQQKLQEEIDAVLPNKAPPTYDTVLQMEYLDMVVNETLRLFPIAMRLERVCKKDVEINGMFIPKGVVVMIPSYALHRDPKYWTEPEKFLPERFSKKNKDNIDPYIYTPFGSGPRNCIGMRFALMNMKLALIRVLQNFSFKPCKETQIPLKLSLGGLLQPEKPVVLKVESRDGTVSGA
Chain of 5-hydroxytryptamine receptor 2A (Homo sapiens, UniProt P28223) (P28223 whole entry): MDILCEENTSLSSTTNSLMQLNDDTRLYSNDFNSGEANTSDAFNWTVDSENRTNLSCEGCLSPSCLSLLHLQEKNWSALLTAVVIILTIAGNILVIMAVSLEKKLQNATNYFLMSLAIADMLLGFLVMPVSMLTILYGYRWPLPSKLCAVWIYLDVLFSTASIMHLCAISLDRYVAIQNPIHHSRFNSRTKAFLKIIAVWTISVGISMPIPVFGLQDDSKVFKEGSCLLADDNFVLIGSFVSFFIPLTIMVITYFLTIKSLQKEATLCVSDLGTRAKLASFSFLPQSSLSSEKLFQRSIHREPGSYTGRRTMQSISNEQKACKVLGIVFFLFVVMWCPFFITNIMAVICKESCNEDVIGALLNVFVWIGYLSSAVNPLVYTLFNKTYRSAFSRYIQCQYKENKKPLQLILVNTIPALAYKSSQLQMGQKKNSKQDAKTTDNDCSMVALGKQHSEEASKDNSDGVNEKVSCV
Chain of Histamine H1 receptor (Homo sapiens, UniProt P35367) (P35367 whole entry): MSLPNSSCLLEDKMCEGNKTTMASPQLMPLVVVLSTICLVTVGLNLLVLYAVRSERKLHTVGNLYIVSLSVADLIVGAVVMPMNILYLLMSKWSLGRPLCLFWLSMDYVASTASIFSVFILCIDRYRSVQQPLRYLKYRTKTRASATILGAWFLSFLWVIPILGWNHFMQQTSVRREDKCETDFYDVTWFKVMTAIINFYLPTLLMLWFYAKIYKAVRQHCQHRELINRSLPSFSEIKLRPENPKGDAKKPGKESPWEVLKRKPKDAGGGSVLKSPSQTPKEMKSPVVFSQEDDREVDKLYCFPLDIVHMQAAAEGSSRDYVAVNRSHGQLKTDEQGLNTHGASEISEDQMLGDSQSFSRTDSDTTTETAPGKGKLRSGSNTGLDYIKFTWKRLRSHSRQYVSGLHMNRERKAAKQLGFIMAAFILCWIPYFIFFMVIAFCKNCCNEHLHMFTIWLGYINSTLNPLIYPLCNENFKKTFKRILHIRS
Chain of 5-hydroxytryptamine receptor 2A (Rattus norvegicus, UniProt P14842) (P14842 whole entry): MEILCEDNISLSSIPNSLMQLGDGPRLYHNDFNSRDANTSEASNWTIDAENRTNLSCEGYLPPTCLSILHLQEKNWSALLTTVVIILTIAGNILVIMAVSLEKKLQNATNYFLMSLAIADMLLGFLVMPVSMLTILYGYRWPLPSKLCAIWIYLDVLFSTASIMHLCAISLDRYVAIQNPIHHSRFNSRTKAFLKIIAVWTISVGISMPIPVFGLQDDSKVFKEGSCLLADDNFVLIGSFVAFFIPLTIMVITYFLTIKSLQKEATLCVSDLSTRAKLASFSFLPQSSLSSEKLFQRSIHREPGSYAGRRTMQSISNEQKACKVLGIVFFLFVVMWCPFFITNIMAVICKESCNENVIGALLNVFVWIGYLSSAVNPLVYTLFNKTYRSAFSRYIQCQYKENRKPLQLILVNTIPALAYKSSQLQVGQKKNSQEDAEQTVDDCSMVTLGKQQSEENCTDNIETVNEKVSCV
Chain of Cytochrome P450 2C9 (P11712 whole entry): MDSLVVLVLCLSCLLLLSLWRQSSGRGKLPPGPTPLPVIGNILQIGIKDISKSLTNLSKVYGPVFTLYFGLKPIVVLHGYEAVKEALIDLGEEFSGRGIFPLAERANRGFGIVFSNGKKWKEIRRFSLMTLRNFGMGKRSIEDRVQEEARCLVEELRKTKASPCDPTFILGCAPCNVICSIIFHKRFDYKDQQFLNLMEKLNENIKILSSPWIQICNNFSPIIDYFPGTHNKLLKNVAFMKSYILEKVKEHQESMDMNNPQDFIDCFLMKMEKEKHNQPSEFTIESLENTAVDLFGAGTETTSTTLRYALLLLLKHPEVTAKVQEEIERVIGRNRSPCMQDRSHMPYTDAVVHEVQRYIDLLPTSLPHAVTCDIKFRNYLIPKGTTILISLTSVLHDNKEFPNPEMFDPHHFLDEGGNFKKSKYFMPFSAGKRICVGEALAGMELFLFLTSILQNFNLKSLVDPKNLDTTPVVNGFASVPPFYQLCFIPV
Chain of 5-hydroxytryptamine receptor 2B (P41595 whole entry): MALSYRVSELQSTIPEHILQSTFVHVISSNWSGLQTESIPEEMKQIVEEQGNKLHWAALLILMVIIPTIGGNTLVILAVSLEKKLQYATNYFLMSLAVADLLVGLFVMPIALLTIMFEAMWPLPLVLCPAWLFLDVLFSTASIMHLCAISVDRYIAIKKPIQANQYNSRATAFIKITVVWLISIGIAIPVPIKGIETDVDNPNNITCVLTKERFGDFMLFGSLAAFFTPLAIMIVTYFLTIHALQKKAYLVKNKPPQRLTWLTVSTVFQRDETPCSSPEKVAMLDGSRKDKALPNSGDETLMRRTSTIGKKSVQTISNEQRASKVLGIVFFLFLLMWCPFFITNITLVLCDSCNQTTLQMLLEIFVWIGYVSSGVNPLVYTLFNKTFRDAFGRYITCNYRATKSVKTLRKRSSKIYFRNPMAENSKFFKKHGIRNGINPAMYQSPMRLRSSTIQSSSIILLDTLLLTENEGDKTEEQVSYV
Chain of Histamine H1 receptor (Rattus norvegicus, UniProt P31390) (P31390 whole entry): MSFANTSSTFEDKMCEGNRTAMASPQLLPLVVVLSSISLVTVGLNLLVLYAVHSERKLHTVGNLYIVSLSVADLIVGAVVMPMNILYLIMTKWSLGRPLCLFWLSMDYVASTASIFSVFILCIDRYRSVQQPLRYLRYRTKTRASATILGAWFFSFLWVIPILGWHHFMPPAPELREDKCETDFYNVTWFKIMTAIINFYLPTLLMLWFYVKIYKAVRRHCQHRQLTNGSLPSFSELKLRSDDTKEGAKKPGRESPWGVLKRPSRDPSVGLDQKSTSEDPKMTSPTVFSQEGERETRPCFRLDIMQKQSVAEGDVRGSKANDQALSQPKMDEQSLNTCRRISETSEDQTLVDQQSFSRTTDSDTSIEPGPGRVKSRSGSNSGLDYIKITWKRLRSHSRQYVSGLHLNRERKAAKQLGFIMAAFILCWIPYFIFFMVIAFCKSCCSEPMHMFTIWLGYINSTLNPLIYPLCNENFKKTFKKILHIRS
Chain of Cytochrome P450 2C19 (P33261 whole entry): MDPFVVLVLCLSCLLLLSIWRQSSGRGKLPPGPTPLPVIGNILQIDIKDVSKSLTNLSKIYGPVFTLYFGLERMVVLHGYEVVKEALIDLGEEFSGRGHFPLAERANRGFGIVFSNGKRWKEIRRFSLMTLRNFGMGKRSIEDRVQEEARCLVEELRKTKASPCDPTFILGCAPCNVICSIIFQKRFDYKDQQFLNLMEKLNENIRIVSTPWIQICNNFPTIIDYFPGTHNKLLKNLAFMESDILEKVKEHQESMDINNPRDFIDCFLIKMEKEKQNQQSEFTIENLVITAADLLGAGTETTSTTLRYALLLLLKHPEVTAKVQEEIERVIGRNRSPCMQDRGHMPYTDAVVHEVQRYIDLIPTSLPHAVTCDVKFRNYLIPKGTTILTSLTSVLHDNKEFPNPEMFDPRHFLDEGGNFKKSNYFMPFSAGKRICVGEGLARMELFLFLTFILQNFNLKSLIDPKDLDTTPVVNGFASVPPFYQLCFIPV

Take `O=C(O)C1(F)CCN(C2CC[C@]3(Cc4ccccc4Cc4ccccc43)C2)CC1` (stereo partly drawn): in series [1], the Kp was 0.1. The half-life in series [2] is 1.2 h. Further, the IC50 on Cytochrome P450 2C9 was above 10 µM; at Cytochrome P450 2D6 it was above 10 µM; against Cytochrome P450 1A2, above 10 µM; in series [7], above 39.8 µM; against Cytochrome P450 2C19, above 10 µM; at Cytochrome P450 3A4, above 10 µM. Also, the fraction unbound in [3] was 0.084; in series [5] it was 0.02. For the same compound, the Ki is 0.0398 µM on Histamine H1 receptor [4]; above 2 µM in series [6]; 1 µM in series [8]; 0.0123 µM at Histamine H1 receptor [9]; 0.355 µM in [11]; 0.0501 µM in [13]. For the same compound, the bioavailability in series [10] was 22%. Besides, in [12], the clearance came to 61 mL/min/kg. The Vd in [14] is 3.8 L/kg.

`O=C(O)C1=CCN(C2CCC3(Cc4ccccc4Oc4ccccc43)C2)CC1` (stereo not drawn): the Kp in [1] amounted to 1.8. The compound further showed a half-life in [2] of 3 h. The IC50 on Cytochrome P450 2C9, at Cytochrome P450 2D6, against Cytochrome P450 1A2, on Cytochrome P450 2C19 and at Cytochrome P450 3A4 was above 10 µM throughout. In addition, the results for the unbound share (fraction unbound) in [3] and in [5] were 0.103 and 0.027, respectively. Further, the Ki at Histamine H1 receptor [4] is 0.0501 µM; in series [6] it was above 2 µM; in series [8] it was 1 µM; at Histamine H1 receptor [9], 0.02 µM; in series [11], 0.105 µM; in series [13] it was 0.0251 µM. Also, the bioavailability in series [10] amounted to 37%. Besides, in series [12], the clearance is 16 mL/min/kg. The Vd in [14] was 2.7 L/kg.

On to `O=C(O)[C@]12C[C@H]1CN(C1CC[C@]3(Cc4ccccc4Cc4ccccc43)C1)C2` (stereo partly drawn), for which the Vd in [15] is 2.4 L/kg. Besides, the clearance in series [16] was determined as 5 mL/min/kg. Moreover, the IC50 was above 10 µM at Cytochrome P450 2C9; above 10 µM against Cytochrome P450 2D6; above 10 µM at Cytochrome P450 1A2; above 39.8 µM in [7]; above 10 µM against Cytochrome P450 2C19; above 10 µM on Cytochrome P450 3A4. In addition, the fraction unbound in series [3] is 0.08; in series [5], 0.023. The same compound showed a half-life in series [17] of 5.3 h. In addition, the Ki at Histamine H1 receptor [4] is 0.0316 µM; in series [6] it was 0.398 µM; in series [8], 0.0631 µM; at Histamine H1 receptor [9], 0.00537 µM; in series [11], 0.0692 µM; in series [13], 0.0316 µM. For the same compound, the Kp in series [18] turned out to be 2.2. In addition, in series [19], the bioavailability was found to be 62%.

Turning to `CN(C)C1CC[C@]2(Cc3ccccc3Cc3ccccc32)C1` (stereo partly drawn), the inhibition constant (Ki) at Histamine H1 receptor [4] was 0.00398 µM; in series [6], 0.0158 µM; in series [8], 0.00794 µM; in [13] it was 0.0126 µM. Also, the pKi in series [20] was below 6.

Turning to `O=C(O)C1=CCCN(C2CC[C@]3(Cc4ccccc4Cc4ccccc43)C2)C1` (single isomer, unassigned; stereoisomer 1), the Kp in series [1] worked out at 0.1. In [2], this compound showed a half-life of 2.4 h. The IC50 against Cytochrome P450 2C9, on Cytochrome P450 2D6, against Cytochrome P450 1A2, against Cytochrome P450 2C19 and against Cytochrome P450 3A4 was above 10 µM throughout. In addition, the values for the fraction unbound in series [3] and in series [5] were 0.024 and 0.03, respectively. For the same compound, the Ki was 0.0251 µM on Histamine H1 receptor [4]; 0.158 µM in series [8]; 0.00871 µM on Histamine H1 receptor [9]; 0.117 µM in series [11]; 0.126 µM in [13]. In series [10], this compound returned a bioavailability of 80%. In [12], the clearance was 2 mL/min/kg. Besides, the Vd in series [14] turned out to be 0.4 L/kg.

(Values after ChEMBL document CHEMBL1275351, “Novel spirotetracyclic zwitterionic dual H(1)/5-HT(2A) receptor antagonists for the treatment of sleep disorders” (J Med Chem, 2010).)
